9 compounds from ChEMBL document CHEMBL1122415, “Folate antagonists. 20. Synthesis and antitumor and antimalarial properties of trimetrexate and related 6-[(phenylamino)methyl]-2,4-quinazolinediamines” (1983) can be followed below.

SMILES strings stand for the structures. Several values for one entry are separate records, joined by “and”; a condition that tells them apart may be missing. Equal entries are not always repeated.

The subject of assay [1] is Plasmodium berghei. In words: Antimalarial effect against trophozoite-induced Plasmodium berghei in mice (Mus musculus) at 320 mg/kg subcutaneous dose. Type of assay: functional. Conditions: 320 mg/kg.
The species entered for assay [2] is Mus musculus. The experiment in a line: Daily dose required for 90% parasitaemia in trophozoite induced Plasmodium berghei in 21 mice. Type of assay: functional. The essentials: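 Oral suppressive test in mice against a normal drug-sensitive P. berghei strain. Drug given continuously in the diet for six consecutive days, with doses as free base equivalent. SD90 is the daily dose (mg/kg) giving 90% suppression of parasitemia versus control mice, estimated graphically on semilog paper.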

In assay [3] the test system is Mus musculus. The experiment in a line: Antimalarial effect against trophozoite-induced Plasmodium berghei in mice (Mus musculus) after subcutaneous administration dose of 320 mg/kg; 1 survived after 60 days of post infection.
For another assay, the system named is L1210. The experiment in a line: Molar concentration required to reduce the number of L1210 cells by 50% after incubation for 2 days. Format: functional, Mus musculus. The settings on record: read-out: ID50 (the source's name). The essentials: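 L1210 leukemia cells in tissue culture exposed to drug for 2 days. ID50 is the molar concentration that reduces L1210 cell number by 50%. Mithramycin is the reference drug.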

Assay [4] has as its system Plasmodium berghei. In words: Antimalarial effect against trophozoite-induced Plasmodium berghei in mice (Mus musculus) at 5 mg/kg subcutaneous dose. Format: functional.
In assay [5] the test system is Plasmodium berghei. In words: Antimalarial effect against trophozoite-induced Plasmodium berghei in mice (Mus musculus) after subcutaneous dose of 10 mg/kg. Format: functional.
The test system of assay [6] is Mus musculus. The experiment in a line: Antimalarial effect against trophozoite-induced Plasmodium berghei in mice (Mus musculus) after subcutaneous administration dose of 320 mg/kg; 3 survived after 60 days of postinfection. Format: functional.
In assay [7] the test system is Plasmodium berghei. In words: Antimalarial effect against trophozoite-induced Plasmodium berghei in mice (Mus musculus) at 80 mg/kg subcutaneous dose. Type of assay: functional.
Assay [8] relates to Plasmodium berghei. The experiment in a line: Antimalarial effect against trophozoite-induced Plasmodium berghei in mice (Mus musculus) at 40 mg/kg subcutaneous dose. Type of assay: functional.
Assay [9] relates to Plasmodium berghei. The experiment in a line: Antimalarial effect against trophozoite-induced Plasmodium berghei in mice (Mus musculus) at 20 mg/kg subcutaneous dose. Type of assay: functional.
Assay [10] relates to Mus musculus. The experiment in a line: Antimalarial effect against trophozoite-induced Plasmodium berghei in mice (Mus musculus) after subcutaneous administration dose of 40 mg/kg; 2 survived after 60 days of postinfection. Format: functional.
Assay [11] has as its system Plasmodium berghei. The experiment in a line: Antimalarial effect against trophozoite-induced Plasmodium berghei in mice (Mus musculus) after subcutaneous dose of 160 mg/kg. Format: functional.
Assay [12] has as its system Mus musculus. The experiment in a line: Antimalarial effect against trophozoite-induced Plasmodium berghei in mice (Mus musculus) after subcutaneous administration dose of 160 mg/kg; 3 survived after 60 days of postinfection. Type of assay: functional.
For assay [13], the system named is Mus musculus. In words: Antimalarial effect against trophozoite-induced Plasmodium berghei in mice (Mus musculus) after subcutaneous administration dose of 2.5 mg/kg. Format: functional.
Assay [14] has as its system Mus musculus. In words: Antimalarial effect against trophozoite-induced Plasmodium berghei in mice (Mus musculus) after subcutaneous administration dose of 40 mg/kg; 3 survived after 60 days of post infection. Type of assay: functional.
The subject of assay [15] is Mus musculus. The experiment in a line: Antimalarial effect against trophozoite-induced Plasmodium berghei in mice (Mus musculus) after subcutaneous administration dose of 80 mg/kg; 1 survived after 60 days of postinfection. Format: functional. Conditions: 80 mg/kg.
For assay [16], the system named is Mus musculus. In words: Antimalarial effect against trophozoite-induced Plasmodium berghei in mice (Mus musculus) after subcutaneous administration dose of 20 mg/kg; 3 survived after 60 days of post infection. Format: functional.
Assay [17] deals with Mus musculus. In words: Antimalarial effect against trophozoite-induced Plasmodium berghei in mice (Mus musculus) after subcutaneous administration dose of 160 mg/kg; 4 survived after 60 days. Format: functional.
The subject of assay [18] is Mus musculus. The experiment in a line: Antimalarial effect against trophozoite-induced Plasmodium berghei in mice (Mus musculus) after subcutaneous administration dose of 80 mg/kg; 1 survived after 60 days. Type of assay: functional.
Assay [19] relates to Mus musculus. The experiment in a line: Antimalarial effect against trophozoite-induced Plasmodium berghei in mice (Mus musculus) after subcutaneous after 60 days. Format: functional.
Assay [20] relates to Mus musculus. The experiment in a line: Antimalarial effect against trophozoite-induced Plasmodium berghei in mice (Mus musculus) after subcutaneous administration dose of 40 mg/kg; 1 survival after 60 days. Type of assay: functional.
Assay [21] deals with Mus musculus. In words: Antimalarial effect against trophozoite-induced Plasmodium berghei in mice (Mus musculus) after subcutaneous administration dose of 40 mg/kg; 1 survived after 60 days of postinfection. Format: functional.

For the compound `CC(=O)O.Nc1nc(N)c2cc(CNc3ccccc3Cl)ccc2n1.O`, the “Delta MST” value with Plasmodium berghei [1] was 9.9 days and 8.4 days; in the assay on Mus musculus [3], 7.9 days; with Plasmodium berghei [4] it was 0.7 days; in the assay on Plasmodium berghei [5] it was 0.7 days; in the assay with Mus musculus [6], 8.4 days; in the assay on Plasmodium berghei [7], 7.7 days. Also, the “Delta MST” value in the assay on Plasmodium berghei [8] (40 mg/kg) was 3.1 days and 1.3 days. In the assay listed under Mus musculus [2], this compound gave an SD90 of 8 mg/kg/day. Besides, the IC50 with L1210 (Mus musculus, L1210, 48 h) is 93 nM; in the assay on L1210 it was 68 nM.
Consider `CC(=O)O.Nc1nc(N)c2cc(CNc3ccc4cc(Cl)ccc4c3)ccc2n1.O.O`, for which the “Delta MST” value with Plasmodium berghei [9] (20 mg/kg) was 8.3 days and 8.5 days; in the assay with Plasmodium berghei [5] it was 3.3 days; in the assay with Mus musculus [10] it was 20.6 days and 20.7 days. Besides, the IC50 is 140 nM with L1210 (Mus musculus, L1210, 48 h) and 260 nM with L1210.
In the assay listed under Mus musculus [2], `Nc1nc(N)c2cc(NCc3ccc(Cl)c(Cl)c3)ccc2n1` had an SD90 of 8.5 mg/kg/day. The “Delta MST” value was 9.9 days in the assay on Plasmodium berghei [11]; 9.9 days in the assay on Mus musculus [12]; 13.1 days and 7.3 days with Plasmodium berghei [7] (80 mg/kg); 7.1 days and 2.7 days with Plasmodium berghei [8] (40 mg/kg).
In the case of `Nc1nc(N)c2c(Cl)c(CN(C=O)c3ccc(Cl)c(Cl)c3)ccc2n1`, the “Delta MST” value with Plasmodium berghei [9] (20 mg/kg) was 21.9 days and 21.6 days; in the assay with Mus musculus [13] (2.5 mg/kg), 4.1 days and 3.1 days; in the assay with Mus musculus [14] it was 23.9 days; with Plasmodium berghei [5] it was 7.9 days; in the assay on Plasmodium berghei [7] it was 24.4 days; in the assay on Plasmodium berghei [8], 21.9 days.
As for `Nc1nc(N)c2cc(CN(N=O)c3ccc(Cl)c(C(F)(F)F)c3)ccc2n1`, the “Delta MST” value in the assay with Plasmodium berghei [9] (20 mg/kg) was 5.1 days and 5.3 days; with Plasmodium berghei [5], 1.3 days; in the assay on Mus musculus [15], 14.9 days and 15.2 days; in the assay with Plasmodium berghei [8] (40 mg/kg), 10.9 days and 11.1 days.
On to `Cc1c(CN(C=O)c2ccc(Cl)c(Cl)c2)ccc2nc(N)nc(N)c12`, for which the “Delta MST” value with Plasmodium berghei [9] (20 mg/kg) is 9.9 days and 9.4 days; in the assay with Mus musculus [16], 9.9 days; in the assay with Plasmodium berghei [4], 5.3 days; with Plasmodium berghei [5] (10 mg/kg) it was 7.7 days and 5.3 days and 3.9 days; with Plasmodium berghei [8] it was 29.9 days. Besides, the IC50 came out at 21 nM in the assay on L1210 (Mus musculus, L1210, 48 h) and 26 nM with L1210.
For `Nc1nc(N)c2c(Cl)c(CN(N=O)c3ccc(Cl)c(Cl)c3)ccc2n1`, the “Delta MST” value is 6.1 days and 6.3 days in the assay with Plasmodium berghei [9] (20 mg/kg); 3.5 days in the assay on Plasmodium berghei [5]; 21.9 days with Mus musculus [17]; 13.4 days in the assay with Mus musculus [18]; 8.1 days in the assay on Plasmodium berghei [8].
For `CC1(C)N=C(N)N=C(N)N1c1ccc(Cl)cc1.Cl` [CHLORCYCLOGUANIL HYDROCHLORIDE], the “Delta MST” value with Mus musculus [19] was 21.6 days; in the assay with Plasmodium berghei [9] it was 7.9 days; in the assay on Plasmodium berghei [5], 4.9 days; in the assay with Mus musculus [20], 13.4 days.
Consider `CCc1nc(N)nc(N)c1-c1ccc(Cl)cc1` [PYRIMETHAMINE], for which the “Delta MST” value with Mus musculus [13] was 4.7 days; in the assay with Plasmodium berghei [4], 3.1 days; with Plasmodium berghei [5] it was 5.3 days; in the assay with Mus musculus [21], 7.7 days and 6.1 days.
